Measurements as given in ChEMBL document CHEMBL3734720, “Synthesis of thiophene-thiosemicarbazone derivatives and evaluation of their in vitro and in vivo antitumor activities” (Eur J Med Chem, 2015).

How the values were obtained:
[1] = Antitumor activity against mouse EAT implanted in Balb/C mouse assessed as change in paw volume at 30 mg/kg, po administered on day 3 post tumor inoculation measured on day 15 by plethysmometer analysis (reference value: 166.5 +/- 6.0%); type: functional
786-0 [2] = experiment: Antiproliferative activity against human 786-0 cells assessed as growth inhibition after 48 hrs by SRB assay; type: functional; conditions: 786-0, 48 h
In short: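 Cells exposed 48 h at 37 °C, 5% CO2 to 0.25, 2.5, 25 and 250 µg/mL in DMSO/RPMI (final DMSO 0.1%); doxorubicin standard at 0.025–25 µg/mL. Plates fixed with 50% TCA before (T0) and after treatment; protein content read by sulforhodamine B at 540 nm. GI50 (µM) from nonlinear regression of concentration–response curves; triplicate.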

786-0 [3] = experiment: Induction of cell death in human 786-0 cells assessed as loss of cell membrane integrity at 50 uM after 24 hrs by annexin V/7-amino-actinomycin D double staining based flow cytometric analysis (reference value: 3.6+/- 0.8%); type: functional
Mus musculus = experiment: Acute toxicity in Balb/C mouse assessed as adhesion of organs at 600 mg/kg, po; type: organism-based; conditions: in vivo
In short: (§1)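 Fixed dose procedure following OECD guideline; Balb/C mice (20-35 g) fasted 16 h, groups of 5 given single oral doses stepwise at 600, 400 and 200 mgKg-1; survival and clinical signs of pain, suffering and impending death recorded per OECD guidance.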

[4] = Acute toxicity in Balb/C mouse assessed as survival rate at 600 mg/kg, po; type: organism-based; conditions: in vivo; in short: as §1
[5] = Antitumor activity against mouse EAT implanted in Balb/C mouse assessed as change in paw volume at 100 mg/kg, po administered on day 3 post tumor inoculation measured on day 3 by plethysmometer analysis (reference value: 40.2 +/- 7.0%); type: functional
[6] = Antitumor activity against mouse EAT implanted in Balb/C mouse assessed as change in paw volume at 100 mg/kg, po administered on day 3 post tumor inoculation measured on day 15 by plethysmometer analysis (reference value: 166.5 +/- 6.0%); type: functional
[7] = Antitumor activity against mouse EAT implanted in Balb/C mouse assessed as change in paw volume at 30 mg/kg, po administered on day 3 post tumor inoculation measured on day 9 by plethysmometer analysis (reference value: 95.5 +/- 5.2%); type: functional
[8] = Antitumor activity against mouse EAT implanted in Balb/C mouse assessed as change in paw volume at 300 mg/kg, po administered on day 3 post tumor inoculation measured on day 15 by plethysmometer analysis (reference value: 166.5 +/- 6.0%); type: functional
786-0 [9] = experiment: Cell cycle arrest in human 786-0 cells assessed as accumulation at G2/M phase at 25 uM after 24 hrs by propidium iodide based flow cytometric analysis (reference value: 35.7 +/- 0.9%); type: functional

**Q.** Which results are given for `S=C(N/N=C/c1cccs1)Nc1ccc(Br)cc1`?
**A.** Activity [1]: 82%; GI50 (786-0 [2]): 4.5 µM; Activity (786-0 [3]): 35.7%; Activity (Mus musculus): Toxic; survival [4]: 100%; Activity [5]: 33.4%; Activity [6]: 118.6%; Activity [7]: 57.1%; Activity [8]: 106%; Activity (786-0 [9]): 35.9%
